TRPN1 ag – zebrafish TRPN1 channel agonists, primary screen, cell-based, HEK293, calcium fluorescence; HEK293 zebrafish TRPN1-YFP, Fluo-8 calcium fluorescence; 100% = response to 87 µM carbachol; activation, % at 3 µM; hit rate 0.18% among 220,000; AID 1424, 2008;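 active = activation above its plate's cutoff, the mean activation of test wells on that plate plus 3 SD, cut at about 19% in these data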;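 also: 0% = DMSO alone and 100% = 87 µM carbachol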
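Assay system: Zebrafish TRPN1-YFP in HEK293 cells | Incubation: Dye loading 1 h at 37 °C, then 30 min room temperature | Measured by: Kinetic Fluo-8 fluorescence, ex 470-495, em 515-575 nm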
V1aR counter – agonists of human V1a receptor, primary screen, counter-screen for OXTR agonist project, fluorescence, CHO-V1R cells; hit rate 0.25% among 320,000; activation, % at 3 µM; Fluo-8 calcium fluorescence, agonist mode; 0% DMSO, 100% 3 nM vasopressin; AID 2797, 2010; Vasopressin V1a receptor (Homo sapiens), P37288;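 active = activation above the mean activation of all tested compounds plus 3 SD, per screening run, cut at about 20% in these data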;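 also: signal is peak over basal fluorescence ratio across a 100 second FLIPR read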
Target sequence (P37288 whole entry, looked up): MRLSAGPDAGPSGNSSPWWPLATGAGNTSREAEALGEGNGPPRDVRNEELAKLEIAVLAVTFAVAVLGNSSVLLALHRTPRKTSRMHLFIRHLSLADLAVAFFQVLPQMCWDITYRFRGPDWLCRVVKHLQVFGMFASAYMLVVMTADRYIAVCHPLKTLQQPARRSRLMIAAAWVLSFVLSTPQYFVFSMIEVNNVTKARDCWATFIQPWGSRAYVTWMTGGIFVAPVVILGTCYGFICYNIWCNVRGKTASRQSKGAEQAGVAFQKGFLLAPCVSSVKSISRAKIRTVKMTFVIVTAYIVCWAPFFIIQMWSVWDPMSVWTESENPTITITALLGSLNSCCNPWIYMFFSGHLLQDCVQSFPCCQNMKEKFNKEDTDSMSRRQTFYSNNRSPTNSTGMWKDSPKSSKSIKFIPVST
OXTR agonist – human OXTR agonists, primary screen, fluorescence, CHO-OTR cells, Fluo-8 calcium. Oxytocin receptor (Homo sapiens), P30559. hit rate 0.32% among 320,000. Fluo-8 calcium fluorescence; normalized: DMSO 0%, oxytocin 100%. activation, % at 3 µM;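 active = activation above the mean of all tested compounds plus 3 SD, cutoff set per screening run, cut at about 20% in these data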;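 also: peak over basal fluorescence ratio from a 100 s FLIPR kinetic read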
Target sequence (P30559 whole entry, looked up): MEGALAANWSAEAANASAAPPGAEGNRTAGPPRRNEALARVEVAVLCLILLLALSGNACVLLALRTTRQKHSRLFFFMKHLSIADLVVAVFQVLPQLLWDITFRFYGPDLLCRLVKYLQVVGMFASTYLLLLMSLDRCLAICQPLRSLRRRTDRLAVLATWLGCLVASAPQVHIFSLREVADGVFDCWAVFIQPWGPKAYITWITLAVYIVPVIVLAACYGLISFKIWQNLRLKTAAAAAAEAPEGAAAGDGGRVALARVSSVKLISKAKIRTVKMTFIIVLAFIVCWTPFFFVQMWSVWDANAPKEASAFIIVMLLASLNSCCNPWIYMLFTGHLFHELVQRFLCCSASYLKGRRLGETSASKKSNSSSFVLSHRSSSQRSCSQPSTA
OXTR potentiator – human OXTR potentiators, primary screen, fluorescence, CHO-OTR cells, Fluo-8 calcium; Oxytocin receptor (Homo sapiens), P30559; Fluo-8 calcium fluorescence, potentiator mode; 0% = oxytocin EC15, 100% = EC100; activation, % at 3 µM; hit rate 0.061% among 320,000; AID 2445, 2010;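 active = activation above that plate's cutoff, the mean activation of tested compounds plus 3 SD, cut at about 6.6% in these data, passing the limit was not always enough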;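 also: 100% uses oxytocin at 75 nM as the full agonist control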
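Assay system: CHO cell line stably expressing human OTR. Reagent: EC15 oxytocin agonist. Dosing: single dose, 3.0 µM nominal final compound concentration. Timing: compound 6 min at room temperature before oxytocin, 100 s read. Signal: kinetic Fluo-8 calcium fluorescence. Controls: oxytocin EC15 low and EC100 high.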
TRPML3 ag – human TRPML3 channel agonists, primary screen, cell-based, HEK293 TRPML3-YFP, Fluo-8 calcium fluorescence, 3 µM; Mucolipin-3 (Homo sapiens), Q8TDD5; 100% = the carbachol control signal; activation, % at 3 µM; hit rate 0.29% among 220,000; AID 1448, 2008;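 active = activation above its plate's cutoff, the mean activation of the plate's test wells plus 3 SD, cut at about 12% in these data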;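 also: 0% = DMSO only wells and 100% = carbachol wells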
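Test system: TRPML3-YFP stable HEK293 cells. Doses: single point at 3 µM. Incubation: dye loading 1 h 37 °C then 30 min ambient, 125 s read. Signal: Fluo-8 calcium dye fluorescence, ex 470-495, em 515-575 nm. Measure: percent activation from peak-to-basal fluorescence ratio, scaled between DMSO and carbachol.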
TRPN1 counter – zebrafish TRPN1 channel agonists, counter-screen for TRPML3 agonist project, cell-based, HEK293 TRPN1-YFP, Fluo-8 calcium. shares compounds with TRPML3 ag. Fluo-8 calcium fluorescence; scaled: carbachol wells 100%, DMSO wells 0%. activation, % at 3 µM. hit rate 10% among 310. AID 1525, 2009;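 active = mean activation over replicates above a set limit taken from the earlier TRPN1 channel primary screen, cut at about 19% in these data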;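 also: 100% = carbachol and 0% = 0.3% DMSO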
TRPML3 ag conf – human TRPML3 channel agonists, confirmation, cell-based, HEK293 TRPML3-YFP, Fluo-8 calcium, triplicate; shares compounds with TRPML3 ag; Fluo-8 calcium fluorescence; 100% set by carbachol, 0% by DMSO; activation, % at 3 µM; hit rate 80% among 310; AID 1526, 2009;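 active = activation above a set limit derived from the earlier primary screen, cut at about 12% in these data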
The depositor's hits bear a star; x = not tested or not shown. A selection: hits, their analogues and other compounds. The true share with any hit is near 0.55%.

SMILES | TRPN1 ag | V1aR counter | OXTR agonist | OXTR potentiator | TRPML3 ag | TRPN1 counter | TRPML3 ag conf
COCCN(C(=O)CSc1nnc(-c2ccccc2F)n1N)c1c(N)n(Cc2ccccc2)c(=O)[nH]c1=O | x | 0.2 | -0.7 | -5.9 | x | x | x
COc1ccc2c(c1)C(C)=CC(C)(C)N2C(=O)CSc1nnc(-c2ccc(C)cc2)o1 | -2.4 | -0.6 | -1.3 | -4.0 | 37.5* | -1.4 | 47.9*
Cc1ccc(S(=O)(=O)c2c(C)cc(C)nc2Oc2cccc(C(F)(F)F)c2)cc1 | -0.2 | 0.1 | -0.9 | -5.2 | 14.1* | -0.1 | 41.7*
CCCC(=O)Oc1c(S(=O)(=O)c2ccc(C)cc2)c(C)nn1C(C)(C)C | -0.2 | -0.5 | 0.1 | 1.5 | 25.7* | 5.7 | 84.5*
COc1ccc(C(=O)/C=C/c2ccccc2)c(OC)c1 | -1.1 | -1.5 | -1.6 | -6.2 | -0.2 | x | x
Cc1ccc(S(=O)(=O)NC2CCCCC2)c2nsnc12 | -0.7 | 0.3 | -2.4 | -7.1 | 11.5* | 0.5 | 12.1*
CN(C)c1ccc(/C=C(/C(=O)c2ccc(Cl)cc2Cl)n2cncn2)cc1 | 15.1 | 28.8* | 21.5* | -14.3 | 11.6* | 21.9* | 11.9*
CCOC(=O)Cn1c(=O)oc2cc(S(=O)(=O)NCCc3ccc(C)cc3)ccc21 | 3.6 | 10.2 | 13.2 | -10.1 | 1.6 | x | x
CC1C/C(=C/c2ccncc2)C(=O)/C(=C/c2ccncc2)C1 (stereo not given) | 4.2 | 8.9 | 6.8 | -6.9 | 3.0 | x | x
CC(C)=CCC[C@](C)(O[C@@H]1O[C@H](CO[C@@H]2O[C@H](CO)[C@@H](O)[C@H](O)[C@H]2O)[C@@H](O)[C@H](O)[C@H]1O)C1CC[C@]2(C)C1C(=O)CC1[C@@]3(C)CC[C@H](O[C@H]4O[C@@H](CO)[C@H](O)[C@@H](O)[C@@H]4O)C(C)(C)C3CC[C@]12C (stereo not given in full) | x | 0.6 | 0.8 | -2.3 | x | x | x
O=S(=O)(NC1CCCCC1N1CCOCC1)c1ccc(Cl)cc1 (stereo not given) | 0.4 | 0.8 | -0.5 | -0.9 | 129.1* | 4.7 | 150.7*
Cc1nc(NC(=O)c2csc3ccccc23)sc1C | -2.1 | -1.3 | -1.7 | -10.1 | 17.8* | 1.4 | 28.1*
CC(NC(=S)Nc1cccc(C(F)(F)F)c1)C(C)(C)C (stereo not given) | 13.3 | 6.5 | 8.3 | -12.3 | 12.0* | 14.9 | 7.0
CCOc1ccccc1N(CC(=O)NC1CCCCC1)C(=O)c1nsc(Cl)c1Cl | -1.7 | -1.8 | -1.2 | -1.4 | 42.9* | -0.7 | 36.2*
C/C(Cl)=C/Cn1c(N2CCCC2)nc2c1c(=O)[nH]c(=O)n2C | x | -0.1 | -0.2 | -0.8 | x | x | x
O=C(NCCCN1CCCCCC1)C1CC(=O)N(CCc2ccccc2)C1 (stereo not given) | -0.9 | -0.4 | -0.6 | -4.8 | -0.3 | x | x
COc1ccc(C(=O)Nc2ccc(S(=O)(=O)N3CCCCC3C)cc2)c(OC)c1OC (stereo not given) | 1.3 | 3.3 | 3.4 | -6.4 | 70.0* | 0.7 | 83.3*
CC1=CC(C)(C)N(C(=O)CN2C(=O)c3ccccc3C2=O)c2ccccc21 | -1.3 | -1.3 | -2.0 | 0.4 | 67.2* | 1.8 | 92.3*
O=C(NCCCC1CCCC1)C1CCC(=O)N(Cc2ccc(Cl)cc2)C1 (stereo not given) | x | 2.1 | -1.6 | -8.5 | x | x | x
O=C(O)c1sccc1Oc1ccc(NS(=O)(=O)c2ccccc2)cc1 | x | -0.6 | -0.7 | -15.8 | x | x | x
CN(C(=O)c1nn(C)c2c1CS(=O)(=O)c1ccccc1-2)c1cccc(Cl)c1 | x | 0.8 | 1.3 | -7.4 | x | x | x
COc1ccc(/C(N)=N/OC(=O)CN(C)S(=O)(=O)c2ccccc2)cc1 | 3.7 | x | x | x | 105.9* | 2.5 | 40.5*
O=C1C=C(NC2=CC3OC(c4ccccc4)OCC3OC2=O)CCC1 (stereo not given) | 0.7 | 0.6 | 1.4 | 0.6 | 30.3* | 1.3 | 0.7
OCc1cn(-c2ccccc2)nc1-c1ccc(-c2nn(-c3ccccc3)cc2CO)cc1 | 0.1 | 5.2 | 0.7 | -9.7 | 0.7 | x | x
COc1ccc(C(=O)CSc2nnc(-c3ccc(C)cc3)o2)cc1 | -0.1 | 1.0 | 0.7 | 0.3 | 0.0 | x | x
SMILES | TRPN1 ag | V1aR counter | OXTR agonist | OXTR potentiator | TRPML3 ag | TRPN1 counter | TRPML3 ag conf
Cc1nn(CC(=O)NC2CCC(C)CC2)c(C)c1[N+](=O)[O-] (stereo not given) | x | -0.2 | -0.3 | -5.1 | x | x | x
Cc1cc(N2CCOCC2)nc(N)n1 | 10.1 | 1.9 | 1.7 | -5.4 | 11.8* | 8.8 | 7.5
O=C(NNC(=O)c1ccco1)c1csc(N2CCOCC2)n1 | x | 1.0 | -0.8 | -3.1 | x | x | x
CC1(C)Cc2cccc(Oc3ccc(S(=O)(=O)N4CCCCC4)cn3)c2O1 | -1.7 | -0.9 | -1.9 | -14.2 | 19.6* | -1.4 | 29.6*
Cc1ccc(C2=CC(c3ccc(N(C)C)cc3)n3nnnc3N2)cc1 (stereo not given) | 14.5 | 9.9 | 7.0 | -7.0 | 17.7* | 2.2 | 0.2
Cc1cc(=O)[nH]c(SCC(=O)Nc2ccc(F)c([N+](=O)[O-])c2)n1 | 1.1 | 0.1 | -0.8 | -19.9 | 0.6 | x | x
CC1CC(C)(C)N(C(=O)CN2C(=O)c3ccccc3C2=O)c2ccccc21 (stereo not given) | 3.9 | -1.1 | -2.4 | -15.2 | 209.6* | 97.0* | 205.1*
Cc1cc(C)cc(N(CC(=O)N2CCOCC2)S(=O)(=O)c2ccccc2)c1 | 0.8 | -0.5 | 0.1 | -15.0 | 34.8* | 0.1 | 46.0*
O=C(OC(C(=O)NCc1ccccc1)c1ccccc1F)c1ccco1 (stereo not given) | x | 0.2 | -1.4 | -0.9 | x | x | x
Cc1sc(NC(=O)CSc2nnc(COc3ccccc3)n2C)c(C#N)c1C | -1.3 | 3.5 | -0.2 | -13.6 | 0.4 | x | x
COc1ccc(S(=O)(=O)N2CCCCCC2)cc1C(=O)OCc1c(C)noc1C | 2.5 | -0.2 | -0.6 | -6.2 | 29.9* | 1.8 | 13.7*
CC1=CC(=O)C(C(C)C)=C/C1=N/OS(=O)(=O)c1ccccc1 | 16.4 | 11.5 | 5.4 | -18.1 | 19.4* | 14.2 | 22.7*
Cc1ccc(C(=O)CSC2=C(C#N)C(c3ccco3)CC(=O)N2)c(C)c1 (stereo not given) | 18.5 | 52.8* | 51.5* | -11.4 | 15.8* | 9.4 | 3.5
C=CCN(C(=O)CCC(=O)Nc1cc(C)on1)C(C(=O)NC(C)(C)C)c1ccc(OC)cc1 (stereo not given) | x | 0.1 | -0.6 | 1.4 | x | x | x
O=C(O)c1csc(N/N=C/c2ccc(Br)cc2)n1 | -0.1 | x | x | x | 31.9* | -0.2 | 42.0*
Cc1cccc(CC2CC(=O)N(C3CCCCC3)C2=O)c1 (stereo not given) | -0.3 | -1.2 | -1.1 | 2.3 | 12.9* | -1.2 | 65.7*
